# Source: PubChem BioAssay
# hiPSC survival: enhancers of single-cell hiPSC survival, primary screen, ATPlite luminescence. 100% = ROCK inhibitor wells, 0% = DMSO. survival enhancement, % at 20 µM. hit rate 0.044% among 360,000; in the data active = survival enhancement above about 18%;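 also: cells exposed to compounds for 16 hours before the ATP read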
# MIN6 prolif-1: inducers of MIN6 beta-cell proliferation, primary screen, ATP luminescence, uHTS | AID 2380, 2010 | proliferation, % at 10 µM | hit rate 0.29% among 330,000 | MIN6 cells proliferation, ATPlite luminescence, 48 h; cells starved in 0.2% serum; 100% = growth in 10% serum;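 active = compounds whose signal lies at least 3.5 SD above the mean of all wells on their plate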;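 also: 0% = DMSO-treated cells in low-serum medium and 100% = 10% serum control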
# Apaf-1 inh: inhibitors of human Apaf-1 apoptosome, primary screen, biochemical, DEVD-Rh110 fluorescence, uHTS. reconstituted apoptosome caspase-3 activity. hit rate 0.71% among 330,000. Apoptotic protease-activating factor 1 (Homo sapiens), O14727. inhibition, % at 20 µM. AID 489030, 2010; active = inhibition of at least 40% at 20 µM;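 also: plate controls were DMSO wells for no effect and DEVD-CHO caspase inhibitor wells for full effect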
#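 Material: biochemical Apaf-1 apoptosome reconstitution. Medium: Hepes buffer, pH 7.5. Also added: cytochrome c activation, bis-DEVD rhodamine 110 substrate. Timing: 30 min compound preincubation, 50 min activation, room temperature. Measured by: rhodamine 110 fluorescence at Ex 480/Em 540 nm.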
# MPTP inh: mitochondrial permeability transition pore inhibitors, primary screen, biochemical, isolated mouse mitochondria, absorbance; Ca2+ swelling absorbance, 30 min; inhibition, % at 10 µM; hit rate 1.4% among 360,000; AID 602449, 2012;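 active = inhibition of 50% or more, scaled per plate between neutral and stimulator controls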;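 also: 0% = DMSO wells given calcium and 100% = 1 mM EGTA wells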
# Exocytosis inh: LAMP-1 surface exposure blockers, TALL-104 cells – cell-based, flow cytometry, MLPCN library, primary screen; hit rate 0.66% among 360,000; inhibition, % at 10 µM; TALL-104 LAMP-1 surface exposure; cells stimulated with thapsigargin and PMA;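 active = inhibition above about 55%, limit read from the data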
# UBC13 polyUb: UBC13 polyubiquitin chain formation inhibitors, primary screen, biochemical, TR-FRET, uHTS; Ubiquitin-conjugating enzyme E2 N (Homo sapiens), P61088; AID 485273, 2010; inhibition, % at 20 µM; hit rate 0.47% among 330,000; in the data active = inhibition above about 45%, passing the limit was not always enough
# Target sequence (P61088 whole entry, looked up): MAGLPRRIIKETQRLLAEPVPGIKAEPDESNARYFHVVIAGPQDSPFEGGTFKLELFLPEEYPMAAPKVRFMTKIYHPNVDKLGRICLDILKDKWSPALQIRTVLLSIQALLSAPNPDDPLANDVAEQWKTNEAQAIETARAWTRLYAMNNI
# MIN6 prolif-2: inducers of beta-cell proliferation in MIN6, confirmation, MIN6 cells, mouse; shares compounds with MIN6 prolif-1; ATPlite luminescence, 48 h; cells kept in 0.2% serum; scaled between 0.2% and 10% serum; proliferation increase, % at 50 µM; 920 tested, under 10 active; AID 463095, 2010;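 active = proliferation increase above 40% at any of the four tested concentrations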
# * marks the source's active call; other numbers are inactive results; nt = no result given. This is a sample that favours compounds with a hit; in the whole collection about 3% have one here.
SMILES,hiPSC survival,MIN6 prolif-1,Apaf-1 inh,MPTP inh,Exocytosis inh,UBC13 polyUb,MIN6 prolif-2
Cc1c([N+](=O)[O-])c2ccc(O)cc2n1-c1ccccc1,-0.3,15.0*,-13.4,1.8,-2.8,0.7,7.8
C/C(=N\OCC(=O)N/N=C/c1ccccc1O)c1cccs1,3.3,-5.4,14.1,5.6,1.5,7.2,nt
Cc1cc(C)n(CC(=O)NCc2ccccc2)c(=O)c1C#N,-0.5,6.0*,-14.4,0.0,-3.1,-5.7,-0.4
O=C(N[C@@H](Cc1ccccc1)C(=O)OCc1ccccc1)c1ccco1,1.6,-1.9,21.9,-0.8,0.6,-6.0,nt
Cc1nnc(NC(=O)C2CCN(S(=O)(=O)c3cc([N+](=O)[O-])ccc3Cl)CC2)o1,-0.2,-5.4,-6.2,1.1,-3.6,-9.0,nt
COc1ccc(NC(=O)c2cccc(N3C(=O)c4ccc(C(=O)Nc5ccc(OC)c(O)c5)cc4C3=O)c2)cc1O,-0.6,-5.8,-5.4,-0.4,-5.8,-2.7,nt
CN(C)c1cccc(C(=O)Nc2nnc(Cc3ccccc3)s2)c1,-0.4,0.0,34.9,1.4,-17.2,2.2,nt
Cc1ccc(S(=O)(=O)NC2=NCN(CCOC(=O)c3ccc([N+](=O)[O-])cc3)CN2)cc1,0.5,8.4*,-4.9,-1.7,-2.0,0.8,0.2
COc1ccc(C2=Nn3c(nnc3-c3ccccc3C(F)(F)F)SC2)cc1OC1CCOC1 (configuration not stated),0.4,8.8*,23.9,-0.3,-1.3,7.0,-6.5
CC(C)Nc1nc(NC(C)(C)C)nc(Oc2ccc(=O)n(-c3ccccc3)n2)n1,-0.6,7.5*,-4.5,-1.5,-1.2,8.9,-5.6
COc1ccc(/C=C/C(=O)OCC(=O)NC2CCCC2)cc1OC,0.4,10.8*,-4.3,-1.2,-0.8,-3.4,4.4
COc1ccc(NC(=O)CSc2ccccc2)cc1S(=O)(=O)N1CCCCC1,0.4,4.7*,7.1,0.8,8.3,-1.4,-5.7
C/C(=N\NC(=O)c1ccccn1)C12CC3CC(CC(C3)C1)C2,-2.7,6.6*,3.4,1.6,-5.8,6.4,-5.4
Cc1ccc(S(=O)(=O)N2CCN(C(=O)CCC(=O)Nc3ccc(F)cc3F)CC2)cc1,0.7,-0.1,-0.4,-1.5,-5.4,13.4,nt
Cc1ccc(S(=O)(=O)Nc2cccc3c2O[C@H](CN(C)C(=O)Nc2cccc4ccccc24)[C@H](C)CN([C@H](C)CO)C3=O)cc1,-2.1,-3.9,21.6,1.7,10.4,-3.3,nt
Cn1c(O)c(N=NC(=O)CNC(=O)c2ccccc2)c2ccccc21,-0.2,0.0*,0.4,-0.8,-12.1,-8.8,-0.2
Fc1ccccc1N1CCN(c2ncnc3nc[nH]c23)CC1,-0.6,11.3*,-15.6,4.9,-2.0,21.2,0.4
CC(C)C[C@H](NC(=O)N1CCn2c1nc1ccccc12)C(=O)N1CCCCC1,-0.3,12.3*,8.8,-2.5,2.8,-3.9,-3.3
COc1ccc(OC(=O)COc2cc(C)ccc2C)cc1,-0.4,6.1*,-0.7,0.4,-0.7,0.9,-1.2
Cc1c(NC(=O)C(C)OC(=O)CC2CC3CCC2C3)c(=O)n(-c2ccccc2)n1C (configuration not stated),-0.7,9.1*,-10.5,0.8,0.3,-0.3,-1.5
CCCCc1n[nH]c2c1/C(=N/OCC)CC(C)(C)C2,-0.4,9.1*,0.2,6.1,0.5,10.6,-6.3
CCOc1ncccc1C(=O)Nc1cccc(S(=O)(=O)NC2=NCCC2)c1,-2.5,11.9*,-8.7,-1.3,-11.5,1.0,0.5
CC1Oc2ccccc2N(CC(=O)N(Cc2ccccc2)Cc2ccccn2)C1=O (configuration not stated),-2.2,10.1*,-4.3,-1.2,-0.7,18.7,-0.8
C=CCNC(=O)c1ccccc1NC(=O)COc1ccc(OC)cc1,-0.2,-0.7,-8.1,2.2,1.5,6.9,nt
O=C(O)c1ccc(NC(=S)NC2CCCCC2)cc1,-0.6,0.0,-6.5,0.4,-3.6,5.8,nt
SMILES,hiPSC survival,MIN6 prolif-1,Apaf-1 inh,MPTP inh,Exocytosis inh,UBC13 polyUb,MIN6 prolif-2
Cc1cccc(/C=N/n2c(C3CCCCC3)n[nH]c2=S)c1,0.2,6.7*,13.7,1.0,-2.2,2.7,-6.5
O=C(NCCCn1ccnc1)/C(=C\c1cccs1)NC(=O)c1ccccc1,2.5,6.7*,2.6,-0.3,1.0,13.2,1.5
CCN(CC)S(=O)(=O)c1ccc2c3c(cccc13)C(=O)N2,-0.2,11.3*,13.6,1.3,6.1,-1.9,-0.1
Cc1ccc(-c2nn3c(C)nnc3c3ccccc23)cc1S(=O)(=O)NCCO,-1.7,-2.5,20.5,-1.8,-3.8,4.1,nt
CC1CCN(CCOc2ccccc2-c2ccccc2)CC1,-1.0,0.0*,-12.6,14.3,-2.8,7.2,-5.0
Cn1c(=O)c2cc(NC(=O)NCc3ccccc3)ccc2n1Cc1cccc(C(F)(F)F)c1,-1.7,nt,nt,1.8,-2.0,nt,nt
Cc1ccc(/C=N/NC(=O)c2nnn(-c3nonc3N)c2CSc2ccccc2)cc1,-0.2,0.6,3.3,6.3,3.7,-6.6,nt
O=C(CNC(=O)c1ccccc1Cl)Nc1ccncc1,1.7,-3.8,-9.4,-0.5,-0.6,-3.3,nt
CCn1c(=O)c2cc(C(=O)N(C)c3ccc(OC)cc3OC)sc2c2ccccc21,1.2,6.7*,19.0,3.9,7.6,-7.5,-6.2
CC(C)(C)CN1CCC(Oc2cccc(C(=O)N3CCC[C@H]3CO)c2)CC1,1.9,-0.7,-4.3,-0.3,0.6,-1.9,nt
Cn1c2ccccc2n2c(=O)c(Cl)c(-c3ccccc3)c(C#N)c12,-0.4,7.9*,-12.8,2.0,0.9,4.8,-4.5
C=CC[n+]1c(/C=C/c2ccc(OC(C)=O)c(OC)c2)ccc2ccccc21,-0.6,1.1,10.6,25.9,9.1,-39.6,nt
O=C(NCc1cccc(Cl)c1)C1Cc2c(-c3ccccc3Oc3ccccc3)ccnc2O1 (configuration not stated),-1.1,nt,nt,1.5,6.0,nt,nt
CCOCCCN(C(=O)Cn1nnc(-c2ccc(C)o2)n1)C(C(=O)NCC1CCCO1)c1ccc(F)cc1 (configuration not stated),0.8,-3.0,-3.8,1.7,-1.6,4.9,nt
NC(=O)CSc1oc(-c2ccco2)nc1S(=O)(=O)c1ccc(Br)cc1,-0.1,0.1,-5.0,1.1,-2.1,1.1,nt
CS(=O)(=O)N(CC(=O)NCCSCc1ccccc1)c1ccccc1Br,1.6,-3.8,-6.5,3.8,13.2,1.3,nt
Cc1ccc(NC2=CC(=O)CC(c3ccc(Cl)cc3)C2)cc1 (configuration not stated),-0.9,-1.7,6.4,5.5,9.0,3.9,nt
Cc1cc(=O)oc(C)c1C(=O)O,-1.3,-1.0,-17.3,-0.1,-4.0,17.9,nt
